Reference: ChEMBL document CHEMBL3124798, “Convenient one-pot synthesis, anti-mycobacterial and anticancer activities of novel benzoxepinoisoxazolones and pyrazolones” (Eur J Med Chem, 2014)
≈ marks a conversion by molar mass, not a printed value. Calls of active or inactive are those of the source. The rule behind the calls is not given here.

What was measured:
[1] = test system: Mycolicibacterium smegmatis; assay: Antimycobacterial activity against Mycobacterium smegmatis MC2 155 ATCC 14468 after 32 hrs by broth microdilution method; format: functional
In short: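 M. smegmatis MC² 155 grown overnight to mid-log in Middlebrook 7H9 (0.2% glycerol, 0.1% Tween-80, 10% ADS) at 37 °C, subcultured to OD600 ≈0.3, then diluted 1:1000 into 96-well plates. Final compound levels were […]. Incubated 32 h at 37 °C, turbidity read at OD600, triplicates. GI50 was derived from % growth inhibition. INH/rifampicin positive controls, DMSO and medium-only controls.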

HEK293 = assay: Cytotoxicity against HEK293 cells after 48 hrs by MTT assay; format: cell-based, Homo sapiens
In short: (§1)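 Cells taken from T75 flasks/90 mm dishes when sub-confluent, trypsinized and seeded at 5000–10000 cells/well according to doubling time. Test compounds added after 18 h at four concentrations, in triplicate wells. Incubation 48 h, then MTT (5 mg/mL) for 60 min at 37 °C and the bound dye solubilized. Percent growth taken against control wells. IC50 read from dose-response curves; three independent experiments, mean ± SD.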

HeLa [2] = assay: Cytotoxicity against human HeLa cells after 48 hrs by MTT assay; format: functional, cell-based; in short: as §1
DU-145 = assay: Cytotoxicity against human DU145 cells after 48 hrs by MTT assay; format: functional, cell-based; in short: as §1
A549 = assay: Cytotoxicity against human A549 cells after 48 hrs by MTT assay; format: functional, cell-based; in short: as §1
HeLa [3] = assay: Induction of apoptosis in human HeLa cells assessed as activation of caspase-3 using Ac-DEVD-AMC as substrate at 10 to 25 uM after 48 hrs by fluorescence assay relative to control; format: functional
In short: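 HeLa cells treated 48 h with compound or DMSO, then lysed in 50 mM HEPES, 5 mM CHAPS, 5 mM DTT, pH 7.5. Lysate incubated with Ac-DEVD-AMC in 20 mM HEPES pH 7.5, 0.1% CHAPS, 2 mM EDTA, 5 mM DTT for 2 h at 37 °C. AMC read at ex/em 380/460 nm and normalized to Bradford protein. Activity expressed as treated relative to mock-treated. Doxorubicin used as positive control.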

HeLa [4] = assay: Ratio of IC50 for HEK293 cells to IC50 for human HeLa cells
HeLa [5] = assay: Induction of apoptosis in human HeLa cells assessed as activation of caspase-9 using Ac-DEVD-AMC as substrate at 10 to 25 uM after 48 hrs by fluorescence assay relative to control; format: functional
[6] = Homo sapiens, DU-145, 48 h, read-out: IC50
[7] = Homo sapiens, A549, 48 h, read-out: IC50
[8] = Homo sapiens, HeLa, 48 h, read-out: IC50
[9] = Homo sapiens, HEK293, 48 h, read-out: IC50

SMILES	GI50 ([1]; MC2 155 ATCC 14468, 32 h) [µg/mL]	IC50 (HEK293; hek293)	IC50 (HeLa [2]; hela)	IC50 (DU-145; [6]) [µM]	IC50 (A549; a549)	IC50 (DU-145; du-145)	IC50 (A549; [7]) [µM]	IC50 (HeLa [2]; [8]) [µM]	GI50 [1]	IC50 (HEK293; [9]) [µM]	fold change (FC) (HeLa [3])	Ratio IC50 (HeLa [4])	fold change (FC) (HeLa [5])
CO[C@H]1/C=C/O[C@@]2(C)Oc3c(C)c(O)c4c(O)c(c(/C=N/N5CCN(C)CC5)c(O)c4c3C2=O)NC(=O)/C(C)=C\C=C\[C@H](C)[C@H](O)[C@@H](C)[C@@H](O)[C@@H](C)[C@H](OC(C)=O)[C@@H]1C [RIFAMPIN]	1.04 (≈ 1.26 µM)	–	–	–	–	–	–	–	–	–	–	–	–
Cc1ccc(N2N=C3COc4ccccc4C=C3C2=O)cc1	49.3 (≈ 170 µM)	Not Active	Not Active	152	Not Active	–	–	–	–	–	–	–	–
O=C1C2=Cc3cc(Br)ccc3OCC2=NN1c1ccccc1	11.9 (≈ 33.5 µM)	Not Active	Not Active	123	Not Active	–	–	–	–	–	–	–	–
Cc1ccc(N2N=C3COc4ccccc4C=C3C2=O)cc1C	19.4 (≈ 63.6 µM)	Not Active	Not Active	–	–	Not Active	84.3	–	–	–	–	–	–
COc1ccc(N2N=C3COc4ccccc4C=C3C2=O)cc1	–	Not Active	–	67.5	–	–	133	166	inactive	–	–	–	–
O=C1ON=C2COc3ccccc3C=C12	21.4 (≈ 106 µM)	Not Active	–	84.8	Not Active	–	–	85	–	–	–	–	–
COc1ccc2c(c1)C=C1C(=O)N(c3ccc(Br)cc3)N=C1CO2	–	–	–	–	–	Not Active	33.3	180	inactive	161	–	–	–
Cc1ccccc1N1N=C2COc3ccccc3C=C2C1=O	–	–	–	63.9	Not Active	–	–	109	inactive	154	–	–	–
COc1ccc2c(c1)C=C1C(=O)N(c3ccc(C)cc3)N=C1CO2	–	–	–	117	–	–	199	129	inactive	138	–	–	–
O=C1C2=Cc3cc(-c4ccccc4)ccc3OCC2=NN1c1ccccc1	–	Not Active	Not Active	–	–	Not Active	117	–	inactive	–	–	–	–
Cc1ccc(N2N=C3COc4ccc(-c5ccccc5)cc4C=C3C2=O)cc1	34 (≈ 92.8 µM)	–	–	78.2	Not Active	–	–	185	–	149	–	–	–
COc1ccc2c(c1)C=C1C(=O)ON=C1CO2	–	–	–	33.6	–	–	46.5	10.1	inactive	47.7	<=40	4	20
O=C1C2=Cc3ccccc3OCC2=NN1c1ccc(Cl)cc1	–	Not Active	Not Active	89.4	–	–	215	–	inactive	–	–	–	–
O=C1C2=Cc3cc(-c4ccccc4)ccc3OCC2=NN1c1ccc(Br)cc1	–	Not Active	Not Active	140	–	–	118	–	inactive	–	–	–	–
O=C1C2=Cc3ccccc3OCC2=NN1c1cccc(Cl)c1	–	Not Active	Not Active	–	–	Not Active	244	–	inactive	–	–	–	–
O=C1C2=Cc3ccccc3OCC2=NN1c1ccccc1	23.2 (≈ 83.9 µM)	Not Active	Not Active	–	Not Active	Not Active	–	–	–	–	–	–	–
O=C1C2=Cc3cc(Br)ccc3OCC2=NN1c1ccc(Br)cc1	–	Not Active	Not Active	–	Not Active	Not Active	–	–	inactive	–	–	–	–
Cc1ccc(N2N=C3COc4ccc(Br)cc4C=C3C2=O)cc1	42.4 (≈ 115 µM)	Not Active	Not Active	–	–	Not Active	163	–	–	–	–	–	–
COc1cccc2c1C(=O)c1c(O)c3c(c(O)c1C2=O)C[C@@](O)(C(=O)CO)C[C@@H]3O[C@H]1C[C@H](N)[C@H](O)[C@H](C)O1 [DOXORUBICIN]	–	–	–	8.19	–	–	7.47	6.94	–	7.41	–	–	–
O=C1ON=C2COc3ccc(-c4ccccc4)cc3C=C12	9.1 (≈ 32.8 µM)	–	–	28.9	–	–	29.7	9.03	–	39.2	<=40	4	20
NNC(=O)c1ccncc1 [ISONIAZID]	7.94 (≈ 57.9 µM)	–	–	–	–	–	–	–	–	–	–	–	–
O=C1ON=C2COc3ccc(Br)cc3C=C12	28.5 (≈ 102 µM)	–	–	28.8	–	–	49.1	10.1	–	48.2	<=40	4	20
O=C1C2=Cc3ccccc3OCC2=NN1c1ccc(F)cc1	38.7 (≈ 132 µM)	Not Active	Not Active	–	Not Active	Not Active	–	–	–	–	–	–	–
O=C1C2=Cc3ccccc3OCC2=NN1c1cccc(F)c1	–	Not Active	–	97	–	–	179	190	inactive	–	–	–	–
COc1ccc2c(c1)C=C1C(=O)N(c3ccccc3)N=C1CO2	15.7 (≈ 51.1 µM)	Not Active	–	–	Not Active	Not Active	–	167	–	–	–	–	–
Cc1cccc(N2N=C3COc4ccccc4C=C3C2=O)c1	–	Not Active	Not Active	–	Not Active	Not Active	–	–	inactive	–	–	–	–
O=C1C2=Cc3ccccc3OCC2=NN1c1ccc(Br)cc1	–	Not Active	Not Active	117	Not Active	–	–	–	inactive	–	–	–	–
